The source made the active and inactive calls. The calls are words filed in the database; no cut-off is given here.
How the values were obtained:
Mus musculus [1] = assay: Antiosteoporotic activity in ddY mouse model of OVX-induced osteoporosis assessed as increase in ratio of bone volume/trabecular volume in femur bone at 10 mg/kg, po administered once daily via gavage for 4 weeks by microcomputed tomographic analysis; assay type: functional, organism-based
Summary of the method: (§1)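 Female ddY mice were ovariectomized. Oral gavage began 1 week after surgery and ran once daily for 28 d. Vehicle was 300 μL PBS containing 0.5% (v/v) DMSO, also given to sham and OVX controls. Mice were then euthanized and femur and tibia fixed for CT imaging. Values are mean ± SD of four mice.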

[2] = Terminal half-life in ICR mouse at 50 mg/kg, po administered via gavage measured up to 8 hrs by LC-MS/HPLC analysis; assay type: ADME, organism-based; settings: in vivo, read-out: beta t1/2 (converted)
Summary of the method: (§2)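 Six-week-old male ICR mice (n = 3) were kept at 25 ± 2 °C on a 12 h light/dark cycle and dosed iv or po. Total plasma concentration (bound plus unbound) was plotted against time. Terminal T1/2 came from the elimination phase: a two-compartment fit for po dosing and a single-compartment fit for iv dosing.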

Mus musculus [3] = assay: Antiosteoporotic activity in ddY mouse model of OVX-induced osteoporosis assessed as increase in trabecular number in femur bone at 10 mg/kg, po administered once daily via gavage for 4 weeks by microcomputed tomographic analysis; assay type: functional, organism-based; summary of the method: as §1
[4] = Toxicity in ddY mouse model of OVX-induced osteoporosis assessed as increase in body weight at 10 mg/kg, po administered once daily via gavage for 4 weeks measured 5 weeks post OVX-challenge; assay type: organism-based; settings: in vivo, 840 h
Summary of the method: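 Dosing of ddY mice began one week after ovariectomy: compound in 300 μL of 0.5% (v/v) DMSO-containing PBS by gavage once daily for 28 d. OVX and sham controls received vehicle. Body weight was compared with sham control 5 weeks after OVX.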

[5] = Oral bioavailability in ICR mouse at 10 mg/kg administered via gavage measured up to 8 hrs by LC-MS/HPLC analysis; assay type: ADME, organism-based; settings: in vivo
Summary of the method: (§3)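 Six-week-old male ICR mice, housed at 25 ± 2 °C, 60 ± 10% humidity, 12 h light/dark. Dosing was iv at 2 mg/kg or po at 10 and 50 mg/kg. Plasma concentrations were total, bound plus unbound. AUC∞ is from time zero to infinity. F = (AUCpo/AUCiv) × 100. Cmax and AUC∞ are mean ± SD of three mice.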

Mus musculus [6] = assay: Antiosteoporotic activity in ddY mouse model of OVX-induced osteoporosis assessed as increase in new bone volume in femur bone at 10 mg/kg, po administered once daily via gavage for 4 weeks by microcomputed tomographic analysis; assay type: functional, organism-based; summary of the method: as §1
Mus musculus [7] = assay: Antiosteoporotic activity in ddY mouse model of OVX-induced osteoporosis assessed as increase in femur bone mineral density at 10 mg/kg, po administered once daily via gavage for 4 weeks by microcomputed tomographic analysis; assay type: functional, organism-based; summary of the method: as §1
[8] = Terminal half-life in ICR mouse at 10 mg/kg, po administered via gavage measured up to 8 hrs by LC-MS/HPLC analysis; assay type: ADME, organism-based; settings: in vivo, read-out: beta t1/2 (converted); summary of the method: as §2
Mus musculus [9] = assay: Antiosteoporotic activity in ddY mouse model of OVX-induced osteoporosis assessed as increase in trabecular thickness in femur bone at 10 mg/kg, po administered once daily via gavage for 4 weeks by microcomputed tomographic analysis; assay type: functional, organism-based; summary of the method: as §1
[10] = AUC (0 to infinity) in ICR mouse at 10 mg/kg, po administered via gavage measured up to 8 hrs by LC-MS/HPLC analysis; assay type: ADME, organism-based; parameters: dose 10 mg/kg, route oral, time infinity; settings: in vivo; summary of the method: as §3
MC3T3-E1 [11] = assay: Osteo-blastogenic activity in mouse MC3T3-E1 cells assessed as stimulation of ALP activity at 10 uM supplemented with fresh medium every 3 to 4 days and measured after 14 days relative to control; assay type: functional
Summary of the method: (§4)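 MC3T3-E1 subclone 4 osteoblastic cells were grown in α-MEM at 37 °C under 5% CO2 with compound present during differentiation. ALP activity was read 14 d after induction and expressed as % of untreated cells. Values are mean ± SD of three independent experiments.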

MC3T3-E1 [12] = assay: Osteo-blastogenic activity in mouse MC3T3-E1 cells assessed as stimulation of ALP activity at 50 uM supplemented with fresh medium every 3 to 4 days and measured after 14 days relative to control; assay type: functional; summary of the method: as §4
[13] = Terminal half-life in ICR mouse at 2 mg/kg, iv measured up to 8 hrs by LC-MS/HPLC analysis; assay type: ADME, organism-based; settings: in vivo, read-out: beta t1/2 (converted); summary of the method: as §2
[14] = Cmax in ICR mouse at 50 mg/kg, po administered via gavage measured up to 8 hrs by LC-MS/HPLC analysis; assay type: ADME, organism-based; parameters: dose 50 mg/kg, route oral; settings: in vivo; summary of the method: as §3
[15] = Cmax in ICR mouse at 10 mg/kg, po administered via gavage measured up to 8 hrs by LC-MS/HPLC analysis; assay type: ADME, organism-based; parameters: dose 10 mg/kg, route oral; settings: in vivo; summary of the method: as §3
[16] = Oral bioavailability in ICR mouse at 50 mg/kg administered via gavage measured up to 8 hrs by LC-MS/HPLC analysis; assay type: ADME, organism-based; settings: in vivo; summary of the method: as §3
[17] = AUC (0 to infinity) in ICR mouse at 2 mg/kg, iv measured up to 8 hrs by LC-MS/HPLC analysis; assay type: ADME, organism-based; parameters: dose 2 mg/kg, time infinity, route intravenous; settings: in vivo; summary of the method: as §3
Mus musculus [18] = assay: Antiosteoporotic activity in ddY mouse model of OVX-induced osteoporosis assessed as reduction in trabecular separation in femur bone at 10 mg/kg, po administered once daily via gavage for 4 weeks by microcomputed tomographic analysis; assay type: functional, organism-based; summary of the method: as §1
[19] = AUC (0 to infinity) in ICR mouse at 50 mg/kg, po administered via gavage measured up to 8 hrs by LC-MS/HPLC analysis; assay type: ADME, organism-based; parameters: dose 50 mg/kg, time infinity, route oral; settings: in vivo; summary of the method: as §3
[20] = Inhibition of M-CSF/RANKL-induced osteoclast differentiation in C57BL/6 mouse bone marrow macrophage assessed as reduction in multinucleated TRAP+ cells incubated for 6 days with fresh media replacement on day 3 and measured on day 6 by TRAP staining-based microscopic analysis; assay type: functional, cell-based; settings: C57BL/6, BMDM
Summary of the method: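 BMM came from femur and tibia marrow of 5–8-week-old male C57BL/6 mice and were purified over lymphocyte separation medium. Cells, 1 × 10^5 per well, were grown in α-MEM/10% FBS with M-CSF (60 ng/mL) and RANKL (150 ng/mL) for 6 d, medium changed day 3. Compound range was 0.01−100 μM. TRAP+ multinucleated cells were counted on day 6.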

[21] = Cytotoxicity against mouse RAW264.7 cells after 24 hrs by MTT assay; assay type: cell-based; settings: read-out: LD50
Summary of the method: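 RAW264.7 macrophages (preosteoclast line) were kept in DMEM at 37 °C under 5% CO2 and tested without RANKL. MTT read-out of growth and survival, expressed as LD50.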

Mus musculus [22] = assay: Antiosteoporotic activity in ddY mouse model of OVX-induced osteoporosis assessed as increase in cross-sectional thickness in femur bone at 10 mg/kg, po administered once daily via gavage for 4 weeks by microcomputed tomographic analysis; assay type: functional, organism-based; summary of the method: as §1
BMDM = assay: Effect on NFkappaB expression in M-CSF induced C57BL/6 mouse bone marrow macrophages at 0.5 uM measured over 5 days by Western blot analysis; assay type: functional, cell-based
Summary of the method: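 C57BL/6 BMM were proliferated with M-CSF alone without RANKL and treated at 0.5 or 10 μM. NF-κB expression was followed over time by Western blot.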

B16-F10 = assay: Antiproliferative activity against mouse B16F10 cells after 24 hrs by MTT assay; assay type: functional; settings: B16-F10, 24 h, read-out: LD50 (the source's name)
Summary of the method: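 Cells were maintained in DMEM at 37 °C under 5% CO2. Growth and survival were estimated by MTT assay, and the value is reported as LD50.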

Row | SMILES | Activity (Mus musculus [1]) | half-life [2] [h] | Activity (Mus musculus [3]) | Activity [4] | bioavailability [5] [%] | Activity (Mus musculus [6]) | Activity (Mus musculus [7]) | half-life [8] [h] | Activity (Mus musculus [9]) | AUC(0-inf) [10] [µM·h] | Activity (MC3T3-E1 [11]) [%] | Activity (MC3T3-E1 [12]) [%] | half-life [13] [h] | Cmax [14] [nM] | Cmax [15] [nM] | bioavailability [16] [%] | AUC(0-inf) [17] [µM·h] | Activity (Mus musculus [18]) | AUC(0-inf) [19] [µM·h] | IC50 [20] [µM] | other results
1 | COc1ccc(/C=C/C(C)=O)cc1O | Active | 2.2 | Active | Toxic | 26 | Active | Active | 1.2 | Active | 0.14 | 100 | 180 | 1 | 880 | 160 | 29 | 0.1 | Active | 0.72 | 0.11 | CC50 at 24 h [21]: > 5000 µM; Activity (Mus musculus [22]): Active; Activity (BMDM): inactive
2 | CC(=O)/C=C/c1ccc(O)c(O)c1 | Active | 3.1 | Active | Toxic | 66 | Active | Active | 2.1 | Active | 0.14 | 120 | 280 | 0.4 | 1100 | 200 | 76 | 0.039 | Active | 0.66 | 7.8 | CC50 (B16-F10): 65 µM; CC50 at 24 h [21]: 500 µM; Activity (Mus musculus [22]): Active

— ChEMBL document CHEMBL4364291, “Benzylideneacetone Derivatives Inhibit Osteoclastogenesis and Activate Osteoblastogenesis Independently Based on Specific Structure-Activity Relationship” (J Med Chem, 2019)
